Experimental data: ChEMBL document CHEMBL4033712, “Synthesis and biological evaluation of new C-12(α/β)-(N-) sulfamoyl-phenylamino-14-deoxy-andrographolide derivatives as potent anti-cancer agents” (Bioorg Med Chem Lett, 2017)

What was measured:
Format in all cases: functional
HOP-92 [1] = experiment: Anticancer activity against human HOP92 cells assessed as cell growth at 10 uM after 48 hrs by sulforhodamine B assay relative to control; details: HOP-92, 48 h, read-out: Activity
Procedure, shortened: (§1)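 Single-dose NCI-60 panel screen: compound added at 10 µM and the culture incubated 48 h. The end point was read by protein staining with sulforhodamine B. The value is percent growth of treated cells relative to untreated control cells, reported as a mean graph across the panel.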

SNB-19 = experiment: Anticancer activity against human SNB19 cells assessed as cell growth at 10 uM after 48 hrs by sulforhodamine B assay relative to control; details: SNB-19, 48 h, read-out: Activity; procedure, shortened: as §1
MOLT-4 = experiment: Growth inhibition of human MOLT4 cells incubated for 48 hrs by sulforhodamine B assay; details: MOLT-4, 48 h
Procedure, shortened: (§2)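 NCI-60 five-dose screen at 0.01, 0.1, 1, 10 and 100 µM, 48 h incubation, sulforhodamine B end point. GI50 (50% decrease in net growth), TGI (total growth inhibition) and LC50 (net 50% loss of initial cells) taken from log concentration versus % growth inhibition curves.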

A549 = experiment: Growth inhibition of human A549/ATCC cells incubated for 48 hrs by sulforhodamine B assay; details: A549, 48 h; procedure, shortened: as §2
HOP-62 = experiment: Growth inhibition of human HOP62 cells incubated for 48 hrs by sulforhodamine B assay; details: HOP-62, 48 h; procedure, shortened: as §2
HOP-92 [2] = experiment: Growth inhibition of human HOP92 cells incubated for 48 hrs by sulforhodamine B assay; details: HOP-92, 48 h; procedure, shortened: as §2
NCI-H226 = experiment: Growth inhibition of human NCI-H226 cells incubated for 48 hrs by sulforhodamine B assay; details: NCI-H226, 48 h; procedure, shortened: as §2
NCI-H23 = experiment: Growth inhibition of human NCI-H23 cells incubated for 48 hrs by sulforhodamine B assay; details: NCI-H23, 48 h; procedure, shortened: as §2
NCI-H322M = experiment: Growth inhibition of human NCI-H322M cells incubated for 48 hrs by sulforhodamine B assay; procedure, shortened: as §2
NCI-H460 = experiment: Growth inhibition of human NCI-H460 cells incubated for 48 hrs by sulforhodamine B assay; details: NCI-H460, 48 h; procedure, shortened: as §2
NCI-H522 = experiment: Growth inhibition of human NCI-H522 cells incubated for 48 hrs by sulforhodamine B assay; details: NCI-H522, 48 h; procedure, shortened: as §2
COLO 205 = experiment: Growth inhibition of human COLO205 cells incubated for 48 hrs by sulforhodamine B assay; details: COLO 205, 48 h; procedure, shortened: as §2
HT-29 = experiment: Growth inhibition of human HT-29 cells incubated for 48 hrs by sulforhodamine B assay; details: HT-29, 48 h; procedure, shortened: as §2
SF-268 = experiment: Growth inhibition of human SF268 cells incubated for 48 hrs by sulforhodamine B assay; details: SF-268, 48 h
Procedure, shortened: (§3)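 NCI 60 human tumour cell line panel, five-dose study at 0.01, 0.1, 1, 10 and 100 µM, 48 h incubation. Sulforhodamine B protein-binding dye end point. GI50 (50% decrease in net cell growth), TGI (total growth inhibition) and LC50 (net 50% loss of initial cells) read from log concentration versus % growth inhibition curves.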

U-251 = experiment: Growth inhibition of human U251 cells incubated for 48 hrs by sulforhodamine B assay; details: U-251, 48 h; procedure, shortened: as §3
SK-MEL-28 = experiment: Growth inhibition of human SK-MEL-28 cells incubated for 48 hrs by sulforhodamine B assay; details: SK-MEL-28, 48 h; procedure, shortened: as §3
UACC-257 = experiment: Growth inhibition of human UACC257 cells incubated for 48 hrs by sulforhodamine B assay; details: UACC-257, 48 h; procedure, shortened: as §3
IGROV-1 = experiment: Growth inhibition of human IGROV1 cells incubated for 48 hrs by sulforhodamine B assay; details: IGROV-1, 48 h; procedure, shortened: as §2
OVCAR-3 = experiment: Growth inhibition of human OVCAR3 cells incubated for 48 hrs by sulforhodamine B assay; details: OVCAR-3, 48 h; procedure, shortened: as §2
OVCAR-4 = experiment: Growth inhibition of human OVCAR4 cells incubated for 48 hrs by sulforhodamine B assay; details: OVCAR-4, 48 h; procedure, shortened: as §2
OVCAR-5 = experiment: Growth inhibition of human OVCAR5 cells incubated for 48 hrs by sulforhodamine B assay; details: OVCAR-5, 48 h; procedure, shortened: as §2
NCI/ADR-RES = experiment: Growth inhibition of human NCI/ADR-RES cells incubated for 48 hrs by sulforhodamine B assay; procedure, shortened: as §2
SK-OV-3 = experiment: Growth inhibition of human SKOV3 cells incubated for 48 hrs by sulforhodamine B assay; details: SK-OV-3, 48 h; procedure, shortened: as §3
786-0 = experiment: Growth inhibition of human 786-0 cells incubated for 48 hrs by sulforhodamine B assay; details: 786-0, 48 h; procedure, shortened: as §2
TK-10 = experiment: Growth inhibition of human TK10 cells incubated for 48 hrs by sulforhodamine B assay; details: TK-10, 48 h; procedure, shortened: as §3
UO-31 = experiment: Growth inhibition of human UO31 cells incubated for 48 hrs by sulforhodamine B assay; details: UO-31, 48 h; procedure, shortened: as §3
Hs-578T = experiment: Growth inhibition of human Hs 578T cells incubated for 48 hrs by sulforhodamine B assay; procedure, shortened: as §2
MDA-MB-468 = experiment: Growth inhibition of human MDA-MB-468 cells incubated for 48 hrs by sulforhodamine B assay; details: MDA-MB-468, 48 h; procedure, shortened: as §2
[3] = read-out: LC50 (the source's name)

Compound `C=C1CC[C@@H]2[C@](C)(COC(C)=O)[C@H](OC(C)=O)CC[C@@]2(C)[C@H]1CC(Nc1ccc(S(=O)(=O)Nc2nc(C)cc(C)n2)cc1)C1=CCOC1=O` (some centres undefined) has a growth at 10 µM (HOP-92 [1]) of 90.1% and a growth at 10 µM (SNB-19) of 100%.
For `C=C1CC[C@@H]2[C@](C)(COC(C)=O)[C@H](OC(C)=O)CC[C@@]2(C)[C@H]1CC(Nc1ccc(S(=O)(=O)Nc2cc(C)on2)cc1)C1=CCOC1=O` (some centres undefined), the GI50 (MOLT-4) was 2.12 µM, the TGI (MOLT-4) was 6.39 µM and the CC50 (MOLT-4; [3]) was > 100 µM. The GI50 (A549) was 4.75 µM, the TGI (A549) was 15.4 µM and the CC50 (A549; [3]) was 42.2 µM. For the same compound, the GI50 (HOP-62) was 8.88 µM, the TGI (HOP-62) was 22.9 µM and the CC50 (HOP-62; [3]) was 56.9 µM. For the same compound, the GI50 (HOP-92 [2]) was 3.07 µM, the TGI (HOP-92 [2]) was 8 µM and the CC50 (HOP-92 [2]; [3]) was 28 µM. For the same compound, the GI50 (NCI-H226) was 1.81 µM, the TGI (NCI-H226) was 3.85 µM and the GI50 (NCI-H23) was 2.31 µM. For the same compound, the TGI (NCI-H23) was 5.9 µM, the CC50 (NCI-H23; [3]) was 31.4 µM and the GI50 (NCI-H322M) was 4.68 µM. The TGI (NCI-H322M) was 16.1 µM, the CC50 (NCI-H322M; [3]) was 44.6 µM and the GI50 (NCI-H460) was 2.35 µM. It also gave a TGI (NCI-H460) of 5.7 µM, a CC50 (NCI-H460; [3]) of 27.7 µM and a GI50 (NCI-H522) of 1.04 µM. It also gave a TGI (NCI-H522) of 2.42 µM, a CC50 (NCI-H522; [3]) of 5.61 µM and a GI50 (COLO 205) of 1.97 µM. For the same compound, the TGI (COLO 205) was 4.34 µM, the CC50 (COLO 205; [3]) was 9.55 µM and the GI50 (HT-29) was 1.58 µM. For the same compound, the TGI (HT-29) was 3.09 µM, the CC50 (HT-29; [3]) was 6.04 µM and the GI50 (SF-268) was 2.35 µM. It also gave a TGI (SF-268) of 6.11 µM, a CC50 (SF-268; [3]) of 32.9 µM and a GI50 (U-251) of 1.89 µM. It also gave a TGI (U-251) of 3.4 µM, a CC50 (U-251; [3]) of 6.12 µM and a GI50 (SK-MEL-28) of 2.02 µM. It also gave an LC50 (50% net cell kill) (SK-MEL-28) of 9.2 µM, a TGI (SK-MEL-28) of 4.31 µM and a GI50 (UACC-257) of 2.95 µM. The TGI (UACC-257) was 6.19 µM, the CC50 (UACC-257; [3]) was 18.7 µM and the GI50 (IGROV-1) was 2.36 µM. For the same compound, the TGI (IGROV-1) was 6.51 µM, the CC50 (IGROV-1; [3]) was 76.2 µM and the GI50 (OVCAR-3) was 1.66 µM. The TGI (OVCAR-3) was 3.09 µM, the CC50 (OVCAR-3; [3]) was 5.75 µM and the GI50 (OVCAR-4) was 2.91 µM. For the same compound, the LC50 (OVCAR-4) was 35.1 µM, the TGI (OVCAR-4) was 10.5 µM and the GI50 (OVCAR-5) was 2.16 µM. For the same compound, the LC50 (concentration causing net 50% loss of initial cells) (OVCAR-5) was 7.61 µM, the TGI (OVCAR-5) was 4.05 µM and the GI50 (NCI/ADR-RES) was 2.41 µM. The LC50 (concentration giving net 50% loss of initial cells) (NCI/ADR-RES) was > 100 µM, the TGI (NCI/ADR-RES) was 12 µM and the GI50 (SK-OV-3) was 11 µM. It also gave a TGI (SK-OV-3) of 23.1 µM, a CC50 (SK-OV-3; [3]) of 48.6 µM and a GI50 (786-0) of 1.96 µM. It also gave an LC50 (concentration giving net 50% loss of initial cells) (786-0) of 6.82 µM, a TGI (786-0) of 3.66 µM and a GI50 (TK-10) of 3.04 µM. It also gave a TGI (TK-10) of 7.11 µM, a CC50 (TK-10; [3]) of 23.8 µM and a GI50 (UO-31) of 1.69 µM. It also gave an LC50 (concentration giving net 50% loss of initial cells) (UO-31) of 7.33 µM, a TGI (UO-31) of 3.52 µM and a GI50 (Hs-578T) of 3.92 µM. The LC50 (Hs-578T) was > 100 µM, the TGI (Hs-578T) was 26.7 µM and the GI50 (MDA-MB-468) was 1.49 µM. The TGI (MDA-MB-468) was 3.29 µM and the CC50 (MDA-MB-468; [3]) was 7.27 µM.
